STEP block: STEP (human) phosphatase inhibition; AID 588621; P54829; inhibition, % at 20 µM; 360,000 tested, 0.25% active; recombinant STEP, OMFP fluorogenic substrate, fluorescence;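 active = inhibition at 20 µM, scaled per plate between control wells, above about 37%, limit read from the data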;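 also: 0% = DMSO with enzyme and substrate and 100% = substrate only without enzyme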
Target sequence (P54829 whole entry, looked up): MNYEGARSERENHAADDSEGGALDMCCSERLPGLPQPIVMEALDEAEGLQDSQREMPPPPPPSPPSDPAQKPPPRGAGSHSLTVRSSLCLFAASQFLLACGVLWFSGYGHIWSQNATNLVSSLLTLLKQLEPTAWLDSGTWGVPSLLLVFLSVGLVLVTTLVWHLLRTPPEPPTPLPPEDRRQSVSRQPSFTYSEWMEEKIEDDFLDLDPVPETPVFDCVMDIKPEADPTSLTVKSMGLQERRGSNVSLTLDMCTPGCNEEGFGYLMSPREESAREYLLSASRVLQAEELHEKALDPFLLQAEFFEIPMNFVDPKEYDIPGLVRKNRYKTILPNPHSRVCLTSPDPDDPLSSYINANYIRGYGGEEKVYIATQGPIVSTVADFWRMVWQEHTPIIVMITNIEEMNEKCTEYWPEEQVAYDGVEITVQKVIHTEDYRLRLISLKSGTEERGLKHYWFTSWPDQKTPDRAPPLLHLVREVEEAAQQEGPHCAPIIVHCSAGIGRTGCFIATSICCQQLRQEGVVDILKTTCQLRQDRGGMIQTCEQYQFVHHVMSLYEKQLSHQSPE
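Also added – OMFP at 25 µM · Test system – STEP tyrosine phosphatase · Technique – FITC-channel fluorescence of OMFP product · Schedule – 20 min at room temperature, dark · Evaluation – control-normalized % inhibition with plate pattern correction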
Scp-1 inhibitor: inhibitors of human Scp-1 phosphatase; Q9GZU7; Recombinant Scp1, phosphopeptide, malachite green phosphate absorbance; inhibition, % at 20 µM; 340,000 tested, 0.88% active; AID 493091;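 active = inhibition above about 50% at 20 µM, limit read from the data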;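 also: plate controls were DMSO wells with enzyme for no effect and wells lacking enzyme for full effect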
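Times: enzyme reaction 45 min at room temperature, colour 5 min, stabilisation 30 min. Material: SCP-1 catalytic fragment, aa 76-261. Medium: Acidic Tris acetate buffer with magnesium and detergent. Signal: colorimetric free-phosphate detection, absorbance 630 nm. Read-out basis: % inhibition of SCP-1 phosphate liberation. Reagent: Phosphorylated 17-residue peptide substrate.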
LMPTP block: blocks human LMPTP phosphatase; inhibition, % at 20 µM; P24666; 360,000 tested, 0.22% active; recombinant LMPTP-A, OMFP fluorogenic substrate, fluorescence intensity;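 active = compounds that cut the enzyme signal by at least half of the control window in the single-dose screen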;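 also: plate controls were DMSO wells with enzyme plus substrate for no effect and substrate without enzyme for full effect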
Target sequence (P24666 whole entry, looked up): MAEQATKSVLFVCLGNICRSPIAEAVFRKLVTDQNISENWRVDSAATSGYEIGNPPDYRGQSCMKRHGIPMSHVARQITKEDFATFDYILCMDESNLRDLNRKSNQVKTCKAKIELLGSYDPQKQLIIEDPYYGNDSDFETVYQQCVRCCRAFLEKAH
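Test system – LMPTP-A phosphatase enzyme · Quantity – 0.625 nM LMPTP-A final · Reagent – OMFP substrate, 400 µM final · Dosing – one test concentration per compound, 20 µM, with 3% DMSO overall · Timing – 50 min enzyme reaction at room temperature, protected from light · Detection – fluorescence intensity · Controls – substrate-only low control, DMSO enzyme-plus-substrate high control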
DNMT1 block: blocks human DNA methyltransferase DNMT1; 360,000 tested, 0.83% active; inhibition (reported as % activation of signal), % at 10 µM; AID 588458; P26358; DNMT1 molecular beacon, Hinp1I cleavage, fluorescence; in the data active = inhibition above about 50%
SUMO1-SIM PPI: SUMO1-SIM interaction modulation; 360,000 tested, 0.33% active; AID 602429; SUMO1 binding to a labelled peptide, TR-FRET, 1 h; inhibition, % at 20 µM; P63165; in the data active = inhibition above about 37%
Scp1 confirm: Scp-1 (human) inhibition, single-dose confirmed. AID 540281. shares compounds with Scp-1 inhibitor. inhibition, % at 20 µM. 2,500 tested, 61% active. recombinant SCP-1 catalytic domain, phosphate release, malachite green absorbance;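 also: plate controls were DMSO with enzyme for no effect and buffer wells lacking enzyme for full effect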
Scp-1 MG ctr: interferes with malachite green readout, flagging false Scp-1 hits; AID 540313; 2,500 tested, under 10 active; Colorimetric interference counterscreen, malachite green absorbance 630 nm; apparent inhibition (interference), % at 20 µM; shares compounds with Scp-1 inhibitor;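 also: compounds added after enzyme reaction finished so only phosphate colour detection is probed; plate controls were DMSO wells with completed Scp-1 reaction for no effect and substrate wells lacking enzyme for full effect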
Scp1 DSF: Scp-1 (human) binding by thermal shift; shares compounds with Scp-1 inhibitor; Recombinant SCP1, Sypro Orange thermal shift Tm; thermal shift relative to vanadate control, % at 40 µM; 1,500 tested, 25% active; AID 540329;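 active = substances whose mean melting-temperature shift, as a percentage of the reference inhibitor's shift, reaches about 5.3%, limit read from the data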;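 also: 0% = Tm of DMSO wells and 100% = Tm with sodium orthovanadate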
Numbers without * were called inactive; / = no result shown. A selection: hits, their analogues and other compounds. The true share with any hit is near 1.7%.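 The calls were made as follows, unless noted: active = inhibition of at least 30% at 20 µM; inactive = the rest.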

SMILES	STEP block	Scp-1 inhibitor	LMPTP block	DNMT1 block	SUMO1-SIM PPI	Scp1 confirm	Scp-1 MG ctr	others
CCCCNC(=O)C1(C)CCCCN1C(=O)c1cc(-c2ccccc2)cs1 (configuration not stated)	2.9	/	0.1	0.2	5.1	/	/
COc1ccc(OC)c(N=c2ssnc2Cl)c1	0.4	-1.3	34.0	-11.9	5.9	/	/
COc1ccc(OC)c(NC(=O)CSc2ncnc3sc(C)cc23)c1	2.7	79.8*	17.0	24.4	27.5	64.5*	-12.3	Scp1 DSF=11.6*
O=C(Nc1oc2ccccc2c(=O)c1-c1ccc2c(c1)OCO2)c1ccco1	-0.9	/	-1.1	2.6	-1.9	/	/
CCCc1ccc(C(=O)NNC(=O)c2ccc(Cl)cc2)cc1	3.6	94.0*	24.7	11.6	3.0	74.0*	-14.5	Scp1 DSF=-3.3
O=C1c2ccccc2C(=O)N1c1nc2nccc(-c3ccccc3)n2n1	23.6	101.3*	-1.5	3.6	-1.6	21.1	-19.9
COc1ccc(C(=O)N2CCN(C)C(C)C2)cc1OC1CCN(C(C)=O)CC1 (configuration not stated)	-0.5	-1.8	-0.9	-0.2	3.0	/	/
CCn1c(C)[n+](CC)c2ccc(S(=O)(=O)N(C)C)cc21	0.8	89.1*	2.3	3.2	-0.8	-13.4	-16.9
CC(OC(=O)C1CC1C)C(=O)Nc1ncc(Cl)cc1Cl (configuration not stated)	-3.3	-4.8	-0.9	0.1	1.3	/	/
COc1ccc(-c2cc(C(=O)Nc3ccccc3SC)no2)cc1	-2.1	-8.5	-2.1	12.5	2.8	/	/
COc1ccc(/C=N/NC(=O)C(Cc2c[nH]c3ccccc23)NC(=O)OCC(C)C)cc1[N+](=O)[O-] (configuration not stated)	-0.8	65.1*	-0.7	-3.7	-5.9	-10.9	-13.1
Cc1ccc(-c2c(C#N)c(N)n3c(nc4ccccc43)c2C#N)cc1	11.8	56.6*	18.8	-12.4	-9.1	14.0	-19.5
N#Cc1c(SCC(=O)Nc2ccccc2C(F)(F)F)sc2c(O)cc(=O)[nH]c12	5.9	23.3	0.8	5.4	1.5	/	/
COc1cc(/C=C/c2cccc[n+]2C)ccc1OCC(=O)Nc1cccc(Cl)c1	-0.3	70.3*	1.7	-1.6	-27.3	32.4*	-5.7	Scp1 DSF=-5.6
COc1ccc(/C=C2\SC(=O)N(CCCC(=O)Nc3ccc(C(=O)O)cc3)C2=O)cc1	0.6	/	-1.1	3.9	-24.2	/	/
CCOc1ccc(C(C)=O)cc1COC(=O)c1ccccc1C(=O)N(C)Cc1ccccc1	0.1	-9.5	-0.6	-2.0	-1.8	/	/
C=CCn1c(SCC(=O)NCc2ccc3c(c2)OCO3)nc2scc(-c3ccccc3)c2c1=O	2.4	-9.7	2.4	1.3	-2.0	/	/
O=C(O)c1cc(-c2ccc(/C=N/NC(=S)Nc3ccccc3)o2)ccc1Cl	1.1	52.2*	0.9	17.9	21.6	59.3*	-1.9	Scp1 DSF=12.2*
CCN(CC(=O)NCc1cccs1)C(=O)COc1ccc(C(C)=O)cc1	-3.3	59.0*	0.3	3.2	0.6	10.9	5.0
COc1ccccc1-c1cnc(C(O)c2ccc(C)cc2)[nH]1 (configuration not stated)	7.1	/	-2.1	1.2	1.7	/	/
O=C(CC1Sc2ccccc2NC1=O)Nc1cccc(C(=O)O)c1 (configuration not stated)	1.7	59.9*	0.8	37.3	7.6	36.3*	-20.3	Scp1 DSF=-4.2
CCCCC1(C)OC(=O)C(=Cc2ccc(-c3ccc(Cl)c(C(=O)O)c3)o2)C(=O)O1 (configuration not stated)	11.1	59.5*	0.0	36.6	16.7	44.6*	-12.0	Scp1 DSF=-27.6
CC[n+]1c(C)cc(C)n1-c1ccccc1	-0.4	95.2*	0.3	-39.8	-1.6	91.7*	-8.7	Scp1 DSF=-7.1
COc1ccc(OC)c(C(=O)CN2CCN(S(=O)(=O)c3ccc(Br)cc3)CC2)c1	6.7	-1.2	-4.9	-5.2	-0.5	/	/
O=C(CCCN1C(=O)/C(=C/c2ccccc2)SC1=S)Nc1ccc(C(=O)O)c(O)c1	-0.1	-7.9	2.7	-1.0	-23.8	/	/
SMILES	STEP block	Scp-1 inhibitor	LMPTP block	DNMT1 block	SUMO1-SIM PPI	Scp1 confirm	Scp-1 MG ctr	others
CC(=O)c1ccc(S(=O)(=O)Oc2ccc(C(=O)O)cc2Cl)cc1	-3.6	53.0*	-0.7	24.8	3.9	24.1	-6.0
Cc1cc(Cl)ccc1OCC(=O)N[C@@H](Cc1ccccc1)c1nc2ccccc2[nH]1	1.4	85.7*	-1.7	6.9	-2.8	36.2*	-9.8	Scp1 DSF=-24.2
Cc1ccc(C(=O)OCC(=O)c2ccc(CC(=O)N3CCOCC3)s2)cc1C	2.7	55.5*	3.9	16.9	-5.8	56.6*	-15.6	Scp1 DSF=3.5
CCOC(=O)c1c(-c2ccc3ccccc3c2)csc1NC(=O)CCCC(=O)O	-1.0	-6.6	2.5	-1.6	2.6	/	/
Cc1ccc(C)c(NC(=S)N2CCC(NC(=O)C3CCCCC3)CC2)c1	1.9	3.6	-1.4	2.9	3.7	/	/
COc1ccc(OC)c(Cc2nnc(CCC(=O)NCc3nc4ccccc4s3)o2)c1	1.0	62.6*	-0.1	-3.1	3.2	-17.5	-12.8
O=C(c1cccc(-n2cccc2)c1)N1CCN(S(=O)(=O)c2c(F)cccc2F)CC1	4.3	28.0	-8.0	20.2	-0.3	/	/
CCCCn1c(NC(C)=O)c(C#N)c2nc3ccccc3nc21	1.0	-1.3	0.6	-18.4	11.8	/	/
CC(=O)Oc1cccc2c1C(=O)c1c(OC(C)=O)cc(C(=O)O)cc1C2=O	-1.3	-6.2	0.8	-18.6	-17.1	/	/
O=C(Cc1ccc(F)cc1)Nc1cc(S(=O)(=O)N2CCOCC2)ccc1N1CCCCC1	0.3	/	-0.5	-1.6	1.4	/	/
O=C1Nc2ccccc2C1=Nc1ccc(S(=O)(=O)Nc2nccs2)cc1	37.7	80.0*	3.1	4.3	88.3*	73.0*	-5.2	Scp1 DSF=12.7*
COc1ccccc1N1CCN(C(=O)c2cc3c(s2)CCC3)CC1	6.7	85.2*	18.8	36.7	-0.4	20.4	-14.8
CC(C)c1ccc(NC2CCCN(C(=O)c3ccc(N4CCOCC4)cc3)C2)cc1 (configuration not stated)	1.4	-9.5	2.3	-0.7	1.8	/	/
COc1cccc(NC(=O)CN(C)C(=O)c2cccc(S(=O)(=O)N3c4ccccc4CC3C)c2)c1 (configuration not stated)	0.0	-3.8	-0.4	-4.5	-3.0	/	/

From PubChem
